Columns and labels:
[1] = tested on: 293T/nNOS cells; format: cell-based; conditions: for Cell health after treatment: 293T/nNOS cells during the period of A23187 stimulation; for Cytotoxicity: by visual inspection under a microscope; for Inhibition of cell growth: experimental conditions of the inhibition assay
[2] = tested on: nNOS in 293T/nNOS cells; assay: Activation of nNOS in 293T/nNOS cells by A23187; format: cell-based, rat; conditions: A23187 5 μM, after the 8 h-incubation, deduced from Fig. 1C
Outline: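 HEK 293T cells stably transfected with rat nNOS cDNA (lipofection, Geneticin 0.8 mg/ml selection, single-cell cloning, highest-expressing clone), maintained in DMEM with 0.4 mg/ml Geneticin. At ~80% confluence, cells were exposed to 5 μM A23187 or left untreated, alongside WT 293T cells ± A23187. Nitrite in the culture medium was measured by Griess reagent at different times.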

[3] = tested on: nNOS over eNOS; conditions: cited from earlier work
[4] = tested on: nNOS over eNOS in rat tissue; conditions: cited from earlier work

CNc1ccc2oc(C[C@H]3O[C@@]4(CC[C@H]3C)O[C@H]([C@H](C)C(=O)c3ccc[nH]3)[C@H](C)C[C@H]4C)nc2c1C(=O)O [A23187]
Cell death with A23187 stimulation ([1]; 293T/nNOS cells, after 10 h with A23187): no obvious cell death
Nitrite concentration [2]: ~ 18 μM

N=C(Nc1ccc(CCNCc2cccc(Cl)c2)cc1)c1cccs1 [AR-R17477]
Cell health after treatment [1]: remained healthy
Cytotoxicity ([1]; 293T/nNOS cells): no obvious cytotoxicity
Inhibition of cell growth ([1]; 293T/nNOS cells): Neither compound 3 nor AR-R17477 inhibited cell growth

CCSC(N)=NCCC[C@H](N)C(=O)O [Et-TC, S-ethyl-L-thiocitrulline]
Selectivity in vitro for nNOS inhibition over eNOS (in words) [3]: more selective

CSC(N)=NCCC[C@H](N)C(=O)O [Me-TC, S-methyl-L-thiocitrulline]
Inhibition of nNOS over eNOS in rat tissue (in words) [4]: better than Et-TC

N=C(NCCC[C@H](N)C(=O)O)N[N+](=O)[O-] [NNA, N^ω-Nitro-L-arginine]
Cell health after treatment [1]: remained healthy
Cell death ([1]; 293T/nNOS cells under the experimental conditions of the inhibition assay): No cell death was observed

Cc1cc(N)nc(CC2CNCC2NCCNCCc2cccc(F)c2)c1 (centres unmarked) [compound 3, N-[4-(6-amino-4-methylpyridin-2-ylmethyl)pyrrolidin-3-yl]-N′-(3-fluorophenylethyl) ethane-1,2-diamine]
Cytotoxicity ([1]; 293T/nNOS cells): no obvious cytotoxicity
Inhibition of cell growth ([1]; 293T/nNOS cells): Neither compound 3 nor AR-R17477 inhibited cell growth
